# Assay outcomes: PubChem BioAssay, several laboratories
# UPR XBP1 act: adaptive UPR (XBP1) activation | 0.33% of 330,000 active | CHO-XBP1 luciferase reporter, IRE1-XBP1 UPR activation, luminescence; percent of tunicamycin response, DMSO as zero | activation, % at 20 µM;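 active means versus positive control, 20 µM dose yields 30% or more activation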;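 further: 100% = tunicamycin at 10 µg/mL and 0% = DMSO only wells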
#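 Test system: CHO-XBP1 luciferase reporter cells | Buffer or medium: Serum-containing F12 medium, 10% FBS | Schedule: 6 h compound exposure at 37 °C, 5% CO2 | Detection: Steady-Glo luciferase glow luminescence, 10 min after reagent addition | Read-out basis: Activation, % of tunicamycin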
# UPR CHOP act: apoptotic UPR (CHOP) activation; 0.34% of 330,000 active; CHO-CHOP luciferase reporter, luminescence; percent of tunicamycin response over DMSO baseline; activation, % at 10 µM; AID 449763;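 active means at 10 µM dose, activation of 40% or more, normalized to positive control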;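 further: 100% = tunicamycin at 10 µg/mL and 0% = DMSO alone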
#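 Dosing – one dose, 10 µM in 0.5% DMSO · System – CHO-CHOP cells, stable luciferase reporter of PERK-eIF2a-CHOP signalling · Input – 500 cells/well · Control set – tunicamycin 10 µg/mL final as positive, DMSO-only wells as negative · Timing – 6 h compound treatment, 37 °C · Measure – % activation vs tunicamycin · Technique – luminescence read with Steady-Glo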
# ABHD5-PLIN5 inh: inhibitors of human ABHD5-perilipin-5 interaction; inhibition, % at 4 µM; AID 602281; Split G. princeps luciferase complementation, luminescence, 4 h; 0.78% of 360,000 active;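 active means inhibition above the mean inhibition across every tested compound plus 3 SD, cut at about 22% in these data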;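 further: 0% = DMSO only wells and the 100% control is not disclosed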
# Target sequence (Q00G26 whole entry, looked up): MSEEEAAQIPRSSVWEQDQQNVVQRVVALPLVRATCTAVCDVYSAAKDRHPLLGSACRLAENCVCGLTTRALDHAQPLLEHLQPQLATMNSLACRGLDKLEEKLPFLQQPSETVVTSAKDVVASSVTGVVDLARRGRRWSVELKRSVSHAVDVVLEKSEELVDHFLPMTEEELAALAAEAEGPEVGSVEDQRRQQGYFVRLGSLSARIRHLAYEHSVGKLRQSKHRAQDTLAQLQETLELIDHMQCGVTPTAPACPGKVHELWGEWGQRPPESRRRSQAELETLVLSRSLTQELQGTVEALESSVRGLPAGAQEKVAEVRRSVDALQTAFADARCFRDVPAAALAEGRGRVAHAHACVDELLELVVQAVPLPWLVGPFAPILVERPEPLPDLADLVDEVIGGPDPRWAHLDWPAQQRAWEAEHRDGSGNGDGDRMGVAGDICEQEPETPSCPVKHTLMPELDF
# Target sequence (Q8WTS1 whole entry, looked up): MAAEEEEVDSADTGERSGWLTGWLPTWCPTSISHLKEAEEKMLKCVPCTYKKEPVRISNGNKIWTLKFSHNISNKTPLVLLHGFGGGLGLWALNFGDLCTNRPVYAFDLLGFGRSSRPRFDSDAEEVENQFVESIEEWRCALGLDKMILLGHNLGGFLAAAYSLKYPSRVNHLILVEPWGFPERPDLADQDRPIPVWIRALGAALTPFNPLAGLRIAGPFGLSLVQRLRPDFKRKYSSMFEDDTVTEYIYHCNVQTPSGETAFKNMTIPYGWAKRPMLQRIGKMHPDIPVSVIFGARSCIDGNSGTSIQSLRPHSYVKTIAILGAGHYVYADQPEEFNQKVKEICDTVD
# Mdm2-MdmX inh: human Mdm2/MdmX binding inhibition | O15151+Q00987 | SaOS-2 split-luciferase Mdm2/MdmX complementation, luminescence | inhibition, % at 8 µM | 3% of 330,000 active;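 active means inhibition of at least 50% at 8 µM in the primary screen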
# Exocytosis inh: lytic granule exocytosis inhibition | inhibition, % at 10 µM | 0.66% of 360,000 active | TALL-104 LAMP-1 surface exposure, flow cytometry; cells stimulated with thapsigargin and PMA | AID 651702;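 active means inhibition above about 55%, limit read from the data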
# Mdm2-MdmX conf: confirmation of human Mdm2/MdmX interaction inhibitors | shares compounds with Mdm2-MdmX inh | Mdm2-MdmX binding, luminescent assay | AID 489028 | inhibition, % at 8 µM | 55% of 10,000 active; in the data active means inhibition above about 40%
# FLuc counter: counter-screen for Mdm2/MdmX inhibitors: full-length luciferase; inhibition, % at 8 µM; shares compounds with Mdm2-MdmX inh; AID 504607; 77% of 6,200 active; SaOS-2 full-length luciferase counterscreen, luminescence;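 active means mean inhibition at 8 µM reaching about 37%, which flags the compound as non-specific, limit read from the data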;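 further: p53-null SaOS-2 cells with luciferase driven by a doxycycline-inducible promoter; compound on cells about two nights before reading with doxycycline added after day one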
# * marks the source's active call; other numbers are inactive results; . = not tested or not shown. Only some compounds are listed: those with a hit (about 4% of all), similar ones and a draw of the others.
SMILES,UPR XBP1 act,UPR CHOP act,ABHD5-PLIN5 inh,Mdm2-MdmX inh,Exocytosis inh,Mdm2-MdmX conf,FLuc counter
CN1C(=O)Nc2cccc3cccc1c23,4,-1,1,52*,-3,25,.
Nc1ccc(-c2cc(NC=O)c3ncc(-c4cccc(C(F)(F)F)c4)n3c2)cn1,.,.,1,.,4,.,.
O=C(c1ccco1)N1CCN(C(=O)N2c3ccccc3Sc3ccccc32)CC1,13,1,3,52*,2,63*,92*
COc1cccc(-c2nc(Oc3cc(C)cc(C)c3)c3ccccc3n2)c1O,2,1,.,64*,.,30,.
COc1ccccc1C(=O)Nc1ccc(S(=O)(=O)N2CCc3ccccc32)cc1,1,1,3,-59,-12,.,.
CCCCN(c1ccc(C(=O)OC)cc1)S(=O)(=O)c1ccccc1,-1,0,-5,62*,-6,2,.
CCOc1ccc(C(=O)Nc2cccc(-c3nc4cccnc4o3)c2)cc1Cl,12,5,6,56*,0,54*,42*
CCNc1nc(C)c2cc(Br)c(=O)n(CC)c2n1,6,-4,1,73*,-1,44*,46*
Cc1ccc(S(=O)(=O)N2CCCCC2CCNC(=O)C(=O)Nc2ccccc2F)cc1 (stereo not given),-2,1,3,52*,-11,75*,54*
Cc1cc2sc3ccc(C#CC4(O)CCCCC4)cc3c(=O)c2cc1C,-9,-9,-2,94*,-3,97*,54*
CCC(=O)Oc1ccc2ccccc2c1CNC(=O)c1ccccc1,-1,1,3,55*,-1,19,.
COc1ccc(NC(=O)c2c(Nc3ccccc3)sc(C(=O)c3ccc(F)cc3)c2N)cc1,4,24,3,62*,-1,19,.
CCc1ccc(NC(=S)/N=C(\N)Nc2nc(C)c3cc(CC)ccc3n2)cc1,7,3,-37,63*,0,60*,60*
N/C(Cc1ccc([N+](=O)[O-])cc1)=N\OC(=O)c1ccccc1Br,-1,1,3,60*,1,30,.
O=C(Nc1cccc(OC(=O)c2cccnc2)c1)c1cccnc1,-2,-1,0,23,-2,.,.
CC(=O)NCc1ccc(S(=O)(=O)N2CCN(S(=O)(=O)c3ccc4ccccc4c3)CC2)cc1,0,-2,15,63*,-8,34,.
O=C(Sc1cccc2cccnc12)c1ccccc1Br,0,62*,-24,97*,46,90*,4
CCOC(=O)c1c(C)[nH]c(NC(=O)NNC(=O)c2ccc(OC)cc2)c1C,0,1,-4,-21,1,.,.
COc1cc(OC)cc(-c2nnc(SCC(=O)N3c4ccccc4Sc4ccccc43)o2)c1,-3,-3,5,54*,-7,12,.
CSc1ccccc1NC(=O)CN(C)C(C)C(=O)NC(=O)NC1CCCCC1 (stereo not given),-3,1,-5,16,4,.,.
O=C1C(Cc2ccccc2)Nc2ncnc(N3CCc4ccccc4C3)c2N1Cc1ccc(Cl)cc1 (stereo not given),5,18,2,56*,-11,49*,57*
CCOc1ccc(CCNC(=O)c2cc(C)on2)cc1OCC,-1,1,1,-8,-6,.,.
C=CCn1c(SC(F)F)nc2scc(-c3ccco3)c2c1=O,6,6,4,46,2,.,.
O=[N+]([O-])c1ccc(-c2nc(C(Cl)Cl)c3ccccc3n2)cc1,-4,-7,1,99*,3,100*,51*
CC1=Nc2cc(C(=O)NCCN3CCOCC3)ccc2Sc2c(C)ccc(C)c21,-3,2,-1,64*,8,52*,47*
SMILES,UPR XBP1 act,UPR CHOP act,ABHD5-PLIN5 inh,Mdm2-MdmX inh,Exocytosis inh,Mdm2-MdmX conf,FLuc counter
CC1=C(C(=O)OCc2ccc3c(c2)OCO3)C(c2ccccc2)NC(=O)N1 (stereo not given),-2,-2,-3,87*,6,91*,52*
COc1cccc(N2CCN(C3CC(=O)N(c4ccc(C)c(Cl)c4)C3=O)CC2)c1 (stereo not given),-2,-2,6,16,0,.,.
Cc1ccc2ccc(C(Nc3ccccn3)c3ccccc3)c(O)c2n1 (stereo not given),2,3,4,43,3,.,.
COc1cc(-c2nc3ccc4ccccc4c3c3c2CCC3)cc(OC)c1OC,-2,0,1,62*,1,57*,57*
CCOc1ccc(NC(=O)NCCCCc2ccccc2)cc1,2,-1,-4,50*,-1,23,.
O=C(N/N=C/c1ccccn1)c1cc(C2CC2)nc2ccccc12,5,-2,4,-8,-10,.,.
CCCNc1nc(C)cc(-c2cc(-c3ccccc3)on2)n1,-1,-1,0,10,-9,.,.
CCN1CCN(Cc2ccc(NC(=O)c3ccc(C)c(NC(=O)c4cc(-c5ccc(Br)cc5)n[nH]4)c3)cc2C(F)(F)F)CC1,-3,1,4,99*,44,35,41*
Cc1cc(C)cc(OCC(=O)Nc2cccc(-c3nnc(-c4ccco4)o3)c2)c1,-1,-2,-9,83*,5,40*,99*
Cc1ccsc1/C=C(\C#N)C(=O)NCc1cccnc1,0,5,2,9,-2,.,.
CN1CCN(CC(=O)N2CCn3c4c(c5cc(C6CCCCC6)ccc53)CCCC42)CC1 (stereo not given),26,9,23*,98*,77*,73*,52*
COc1cc(-c2n[nH]c(=S)n2-c2ccc(Br)cc2)cc(OC)c1OC,1,0,-10,-2,-5,.,.
CSc1nc(Sc2ccccc2Cl)c2ccccc2n1,-8,0,-7,53*,-4,46*,55*
Cc1cc(C(=O)N2CCN(c3cccc(Cl)c3)CC2)c(C)o1,-3,0,-1,28,0,.,.
O=C(CCC(=O)N(CC(=O)NC1CCCCC1)Cc1ccccc1)Nc1nccs1,-5,1,-2,2,2,.,.
CCN(CC)C(=O)COc1ccc(Br)cc1Cl,0,1,2,9,-2,.,.
CCCCP(=O)(CCCC)Cc1ccccc1O,-1,1,7,34,-2,.,.
Cc1ccc(NC(=S)N/N=C2\CC(C)(C)Oc3ccc(O)cc32)cc1,-1,-1,-13,28,-2,.,.
